Data reported in ChEMBL document CHEMBL1122510, “Actinidin hydrolysis of substituted-phenyl hippurates: a quantitative structure-activity relationship and graphics comparison with hydrolysis by papain” (J Med Chem, 1984).

Assay: Michaelis constant for Actinidin-catalyzed hydrolysis
Format: ADME
How it was run: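 Actinidin purified in-house from kiwi fruit, stored as crystal suspension in 0.1 M sodium phosphate pH 6 with 20% ammonium sulfate; diluted, activated with aqueous DTE (~15 mg/mL), then diluted in 0.1 M sodium phosphate pH 6.0. Substituted-phenyl hippurate added in CH3CN to enzyme-buffer at 25 °C; initial hydrolysis rates read spectrophotometrically at ≥8 substrate concentrations.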

SMILES	Log 1/Km
O=C(CNC(=O)c1ccccc1)Oc1ccc(F)cc1	2.72
N#Cc1ccc(OC(=O)CNC(=O)c2ccccc2)cc1	3.62
NS(=O)(=O)c1cccc(OC(=O)CNC(=O)c2ccccc2)c1	3.42
Cc1ccc(OC(=O)CNC(=O)c2ccccc2)cc1	2.95
NC(=O)c1cccc(OC(=O)CNC(=O)c2ccccc2)c1	3.15
Nc1ccc(OC(=O)CNC(=O)c2ccccc2)cc1	2.55
O=C(CNC(=O)c1ccccc1)Oc1ccccc1	2.77
Cc1cc(C)cc(OC(=O)CNC(=O)c2ccccc2)c1	3.37
O=C(CNC(=O)c1ccccc1)Oc1cccc(F)c1	3.01
O=C(CNC(=O)c1ccccc1)Oc1cc([N+](=O)[O-])cc([N+](=O)[O-])c1	3.9
NS(=O)(=O)c1ccc(OC(=O)CNC(=O)c2ccccc2)cc1	3.22
O=C(CNC(=O)c1ccccc1)Oc1cccc(I)c1	3.93
COc1ccc(OC(=O)CNC(=O)c2ccccc2)cc1	2.87
O=C(CNC(=O)c1ccccc1)Oc1ccc([N+](=O)[O-])cc1	3.8
N#Cc1cccc(OC(=O)CNC(=O)c2ccccc2)c1	3.08
O=C(CNC(=O)c1ccccc1)Oc1cccc(Br)c1	3.64

Continued, values first:

Log 1/Km	SMILES
3.18	CC(=O)Nc1cccc(OC(=O)CNC(=O)c2ccccc2)c1
3.66	CC(C)(C)c1cccc(OC(=O)CNC(=O)c2ccccc2)c1
3.63	O=C(CNC(=O)c1ccccc1)Oc1cccc(Cl)c1
3.84	O=C(CNC(=O)c1ccccc1)Oc1cc(Cl)cc(Cl)c1
3.53	O=C(CNC(=O)c1ccccc1)Oc1cccc([N+](=O)[O-])c1
4.01	O=C(CNC(=O)c1ccccc1)Oc1cc(Cl)c(Cl)c(Cl)c1
3.47	CC(=O)c1ccc(OC(=O)CNC(=O)c2ccccc2)cc1
3.52	CCc1cc(C)cc(OC(=O)CNC(=O)c2ccccc2)c1
3.04	O=C(CNC(=O)c1ccccc1)Oc1ccc(Cl)cc1
3.47	O=C(CNC(=O)c1ccccc1)Oc1cccc(C(F)(F)F)c1
3.6	COc1cc(OC)cc(OC(=O)CNC(=O)c2ccccc2)c1
3.26	Cc1cccc(OC(=O)CNC(=O)c2ccccc2)c1
3.47	NC(=O)c1ccc(OC(=O)CNC(=O)c2ccccc2)cc1
